# Results as given in ChEMBL document CHEMBL4680093 (J Med Chem, 2016).
# pEC50: −log10 of the molar value.
# Assays:
# Glucocorticoid receptor = target: T1, Glucocorticoid receptor (Homo sapiens, UniProt P04150); assay: Antagonist activity at glucocorticoid receptor (unknown origin)
# T1 sequence (P04150 whole entry): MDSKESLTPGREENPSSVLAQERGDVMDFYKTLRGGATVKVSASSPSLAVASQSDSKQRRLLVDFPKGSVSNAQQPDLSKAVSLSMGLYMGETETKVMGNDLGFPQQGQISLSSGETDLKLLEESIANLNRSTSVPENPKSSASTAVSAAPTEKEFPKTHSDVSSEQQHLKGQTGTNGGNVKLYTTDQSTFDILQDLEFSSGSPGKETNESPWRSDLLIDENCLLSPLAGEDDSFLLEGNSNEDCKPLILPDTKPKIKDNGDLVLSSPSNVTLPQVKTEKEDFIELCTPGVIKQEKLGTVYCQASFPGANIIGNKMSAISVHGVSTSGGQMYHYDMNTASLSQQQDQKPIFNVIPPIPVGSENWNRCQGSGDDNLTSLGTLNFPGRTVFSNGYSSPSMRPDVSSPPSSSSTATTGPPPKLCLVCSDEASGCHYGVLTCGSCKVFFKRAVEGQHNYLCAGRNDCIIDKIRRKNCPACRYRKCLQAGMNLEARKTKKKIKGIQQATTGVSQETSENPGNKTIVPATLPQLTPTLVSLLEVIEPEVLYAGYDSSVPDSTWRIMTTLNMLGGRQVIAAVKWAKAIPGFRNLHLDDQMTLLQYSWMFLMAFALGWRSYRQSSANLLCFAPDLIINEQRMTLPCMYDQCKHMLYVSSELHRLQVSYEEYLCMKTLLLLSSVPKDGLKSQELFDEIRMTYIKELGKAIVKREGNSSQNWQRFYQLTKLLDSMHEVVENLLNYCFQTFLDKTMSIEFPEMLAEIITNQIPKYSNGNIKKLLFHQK
# [1] = Ratio of drug level in liver to plasma of mouse at 10 mg/kg, po measured after 2 hrs post dose; format: ADME, organism-based
# Procedure, shortened: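 C57BL/6 mice received a single oral dose of 10 mg/kg in 0.5% methylcellulose/1% Tween80. Animals were sacrificed 2 h post-dose. Compound was measured in brain, liver, adipose and plasma (nmol/g), and tissue/plasma ratios were calculated.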
# [2] = Tmax in rat at 5 mg/kg, po; format: ADME, organism-based; conditions: in vivo
# Procedure, shortened: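 Single-dose PK study. The iv dose was given in 10% hydroxypropyl-β-cyclodextrin and the oral dose in 0.5% methylcellulose/1% Tween80. Mouse and rat received 1 mg/kg iv and 5 mg/kg po. Dog received 0.5 mg/kg iv and 4 mg/kg po. CL, Vss, t1/2, AUC, Cmax, tmax and F were derived.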
# [3] = Half life in dog at 0.5 mg/kg, iv; format: ADME, organism-based, Canis lupus familiaris; conditions: in vivo
# [4] = AUC in mouse at 5 mg/kg, po; format: ADME, organism-based; design: dose 5 mg/kg; conditions: in vivo
# [5] = Ratio of unbound drug level in mouse plasma at 10 mg/kg, po measured after 2 hrs post dose to IC50 for mouse 11beta-HSD1; format: ADME, organism-based; conditions: in vivo
# [6] = In-vivo inhibition of 11beta-HSD1 activity in C57BL/6 mouse epididymal fat assessed as reduction in cortisone to-cortisol conversion at 30 mg/kg, po measured after 2 hrs by ELISA; format: functional; conditions: C57BL/6, Epididymal fat pad
# Procedure, shortened: (§1)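 Male C57BL/6 mice dosed orally once at 3, 10 or 30 mg/kg in sterile water containing 0.5% methylcellulose and 1% Tween80, then sacrificed at 2 or 6 h. Liver and epididymal fat pads incubated ex vivo in culture medium containing cortisone. Cortisol formed was measured by ELISA and reported as % inhibition versus vehicle.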
# [7] = Reduction in nonfasting blood glucose level in C57BL/6-Lep^ob (ob/ob) mouse at 20 mg/kg, po dosed once daily for 25 days relative to control; design: scale not given: the % may be the effect or the level left; conditions: time 25 day
# [8] = In-vivo inhibition of 11beta-HSD1 activity in C57BL/6 mouse epididymal fat assessed as reduction in cortisone to-cortisol conversion at 30 mg/kg, po measured after 6 hrs by ELISA; format: functional; conditions: C57BL/6, Epididymal fat pad; procedure, shortened: as §1
# [9] = Drug level in mouse plasma at 10 mg/kg, po measured after 2 hrs post dose; format: ADME, organism-based; conditions: in vivo
# Procedure, shortened: (§2)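 C57BL/6 mice given a single oral 10 mg/kg dose in 0.5% methylcellulose plus 1% Tween80. Sacrifice at 2 h post-dose, with collection of brain, liver, adipose and plasma. Compound concentration expressed as nmol/g, along with tissue/plasma ratio.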
# [10] = In-vivo inhibition of 11beta-HSD1 activity in C57BL/6 mouse liver assessed as reduction in cortisone to-cortisol conversion at 30 mg/kg, po measured after 2 hrs by ELISA; format: functional; conditions: C57BL/6, Liver; procedure, shortened: as §1
# [11] = AUC in rat at 1 mg/kg, iv; format: ADME, organism-based; design: dose 1 mg/kg; conditions: in vivo
# [12] = In-vivo inhibition of 11beta-HSD1 activity in C57BL/6 mouse epididymal fat assessed as reduction in cortisone to-cortisol conversion at 3 mg/kg, po measured after 6 hrs by ELISA; format: functional; conditions: C57BL/6, Epididymal fat pad; procedure, shortened: as §1
# [13] = In-vivo inhibition of 11beta-HSD1 activity in C57BL/6 mouse liver assessed as reduction in cortisone to-cortisol conversion at 30 mg/kg, po measured after 6 hrs by ELISA; format: functional; conditions: C57BL/6, Liver; procedure, shortened: as §1
# [14] = In-vivo inhibition of 11beta-HSD1 activity in C57BL/6 mouse liver assessed as reduction in cortisone to-cortisol conversion at 10 mg/kg, po measured after 2 hrs by ELISA; format: functional; conditions: C57BL/6, Liver
# [15] = Toxicity in male dog during 4-week repeated once daily oral-dose toxicity study; design: species or system Canis lupus familiaris; conditions: in vivo, time 4 weeks
# Procedure, shortened: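 Dogs of both sexes were dosed orally once daily for 4 weeks at 25, 100 and 400 mg/kg. Toxicity was assessed and the NOAEL determined.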
# Mus musculus = assay: Improvement in lipid profile in C57BL/6-Lep^ob (ob/ob) mouse assessed as total cholesterol level at 20 mg/kg, po dosed once daily for 25 days co-treated with 300 mg/kg. po QD for 25 days metformin (reference value: 286.6 +/- 6.3 mg/dl); conditions: time 25 day
# [16] = Drug level in mouse brain at 10 mg/kg, po measured after 2 hrs post dose; format: ADME, organism-based; conditions: in vivo; procedure, shortened: as §2
structure (smiles),measurement,setting,value
C[C@@H]1CN(c2ccc(S(C)(=O)=O)cc2F)CCN1c1nccc(C(=O)NC2C3CC4CC2CC(O)(C4)C3)n1 (stereo partly drawn),pEC50,Glucocorticoid receptor,< 5.30
same,Kp at 2 h,[1],2.94
same,Tmax,[2],1.3 h
same,half-life,[3],4.7 h
same,AUC,[4],11300 ng·h/mL
same,Ratio,[5],> 50
same,inhibition in vivo at 30 mg/kg,[6],92%
same,Activity,[7],26%
same,inhibition in vivo at 30 mg/kg,[8],93%
same,Cp,[9],10.6 nmol/g
same,inhibition in vivo at 30 mg/kg,[10],91%
same,AUC,[11],1120 ng·h/mL
same,inhibition in vivo at 3 mg/kg,[12],84%
same,inhibition in vivo at 30 mg/kg,[13],92%
same,inhibition in vivo at 10 mg/kg,[14],86%
same,NOAEL at 672 h,[15],400 mg/kg
same,Activity,Mus musculus,235 mg/dL
same,Drug uptake,[16],0.41 nmol/g
